Experimental data collected from several papers.
Compare with care: the assays were run in different laboratories. Values after ≈ are worked out from the molar mass of the structure shown.
Read-out: microbial growth

| Structure (SMILES) | organism | technique | strain | concentration | time | measurement | value |
| --- | --- | --- | --- | --- | --- | --- | --- |
| CC1(C)S[C@@H]2[C@H](NC(=O)[C@H](N)c3ccccc3)C(=O)N2[C@H]1C(=O)O | Salmonella enterica | broth dilution | ATCC14028 | – | 12 h | MIC | 0.25 µg/mL (≈ 0.715 µM) |
| CNC(C)C1CCC(N)C(OC2C(N)CC(N)C(OC3OCC(C)(O)C(NC)C3O)C2O)O1 (centres unmarked) | Bacillus cereus | broth dilution | – | – | – | MIC | 2 µg/mL (≈ 4.19 µM) |
| O=c1oc2ccccc2c(Nc2ccccc2)c1I | Salmonella enterica | broth dilution | TYPHIMURIUM | – | – | MIC90 | 10 µg/mL (≈ 27.5 µM) |
| [H]/N=C(/N)N[C@H]1[C@H](O)[C@@H](O)[C@H](O[C@@H]2O[C@@H](C)[C@](O)(C=O)[C@H]2O[C@@H]2O[C@@H](CO)[C@H](O)[C@@H](O)[C@@H]2NC)[C@@H](N/C(N)=N\[H])[C@@H]1O | Bacillus cereus | broth dilution | ATCC14579 | – | – | MIC | 15 µg/mL (≈ 25.8 µM) |
| N#CC(C#N)=C1SC(C(=O)c2ccc(Nc3cnccn3)cc2)=NN1c1ccccc1 | Salmonella enterica | broth dilution | ATCC13076 TYPHIMURIUM | – | – | MIC | 100 µg/mL (≈ 236 µM) |
| CCCS(=O)(=O)Oc1ccc(C=NNC(=O)CSc2nc3c(C)cccc3c(=O)n2-c2ccccc2)cc1OC | Bacillus cereus | well diffusion | – | 20 µg/mL | – | inhibition zone | 3 mm |
| COc1ccc(N2N=C(C(=O)c3ccc(Nc4cnccn4)cc3)SC2=C(C#N)C#N)cc1 | Salmonella enterica | broth dilution | ATCC13076 TYPHIMURIUM | – | – | MIC | 6.25 µg/mL (≈ 13.8 µM) |
| Nc1ccc(S(=O)(=O)Nc2ncccn2)cc1 | Salmonella enterica | broth dilution | TYPHIMURIUM | – | – | MIC | 94 µg/mL (≈ 376 µM) |
| O=C1/C(=C/c2ccc3ccccc3c2O)NC(=S)N1c1ccccc1 | Bacillus cereus | broth dilution | ATCC14579 | – | – | MIC | 24 µg/mL (≈ 69.3 µM) |
| N#CC(C#N)=C1SC(C(=O)c2ccc(Nc3cnccn3)cc2)=NN1c1ccc([N+](=O)[O-])cc1 | Salmonella enterica | broth dilution | ATCC13076 TYPHIMURIUM | – | – | MIC | 12.5 µg/mL (≈ 26.7 µM) |
| COc1ccc(C=NNC(=O)CSc2nc3c(C)cccc3c(=O)n2-c2ccccc2)cc1OS(C)(=O)=O | Bacillus cereus | well diffusion | – | 20 µg/mL | – | inhibition zone | 2 mm |
